Test results published in ChEMBL document CHEMBL1124622, “Synthesis and antiviral activity of 3'-C-cyano-3'-deoxynucleosides” (J Med Chem, 1989).
Values after ≈ are worked out from the molar mass of the structure shown.

Assays:
HeLa [1] = experiment: Minimum inhibitory concentration against Vesicular stomatitis virus in HeLa cell cultures; format: functional; conditions: Homo sapiens
Method in brief: (§1)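 Confluent HeLa, Vero or primary rabbit kidney cell cultures in microtiter trays are inoculated with 100 CCID50 of virus. After 1 h adsorption, residual virus is removed and cells are incubated with varying compound concentrations. Cytopathogenicity is recorded once it is complete in untreated virus-infected controls. MIC is the concentration inhibiting virus-induced cytopathogenicity.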

[2] = tested on: Moloney murine sarcoma virus; experiment: In vitro effective dose against Moloney murine sarcoma virus induced transformation of C3H embryo fibroblast cells.; format: functional; conditions: read-out: ED50 (the source's name)
Method in brief: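 C3H mouse embryo cells are seeded at 20 000 cells/mL per well and grown 24 h. They are infected with 80 foci-forming units of Moloney MSV for 90 min, then given fresh medium with varying compound concentrations. Transformation is examined microscopically after 6-7 days. ED50 is the dose giving a 50% reduction in transformation.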

Vaccinia virus = experiment: Minimum inhibitory concentration against Vaccinia virus in primary rabbit kidney cell cultures; format: functional; conditions: Orthopoxvirus vaccinia; method in brief: as §1
Homo sapiens = species: Homo sapiens; experiment: Cytotoxic dose against uninfected human MT-4 cell; format: functional; conditions: MT4, read-out: CD50 (the source's name)
Method in brief: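 Cytotoxicity counterpart of the HIV assay: uninfected human MT-4 lymphocytes exposed to the compounds. CD50 is the dose that reduces viability of these uninfected cells by 50%.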

[3] = tested on: Mammalian orthoreovirus 1; experiment: Minimum inhibitory concentration against reovirus in Vero cell cultures; format: functional; method in brief: as §1
Semliki Forest virus = experiment: Minimum inhibitory concentration against forest virus in Vero cell cultures; format: functional; method in brief: as §1
[4] = tested on: Human immunodeficiency virus 1; experiment: Effective dose against HIV-1 induced cytopathogenicity in human MT-4 cell.; format: functional; conditions: Human immunodeficiency virus 1, MT4; read-out: ED50 (the source's name)
Method in brief: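 HIV (HTLV-III_B) is taken from the culture supernatant of a persistently infected HUT-78 line. Human MT-4 lymphocytes are infected and the assay scores inhibition of virus-induced cytopathogenicity. ED50 is the dose giving 50% protection of MT-4 cells against the viral cytopathic effect.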

[5] = Minimum cytotoxic concentration in HeLa cell cultures; format: cell-based; conditions: human, HeLa cells
Coxsackievirus B4 = experiment: Minimum inhibitory concentration against Coxsackie virus B4 in Vero cell cultures; format: functional; conditions: Enterovirus B; method in brief: as §1
[6] = tested on: Vesicular stomatitis virus; experiment: Minimum inhibitory concentration against Vesicular stomatitis virus in primary rabbit kidney cell cultures; format: functional; method in brief: as §1
[7] = Minimum cytotoxic concentration in primary rabbit kidney cell cultures; format: cell-based, Oryctolagus cuniculus; conditions: primary rabbit kidney cells
[8] = In vitro minimum cytotoxic concentration in C3H embryo fibroblast cells.; format: functional; conditions: Mus musculus
Method in brief: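 Minimal cytotoxic concentration in C3H mouse embryo cells, run in the same 48-well setup as the MSV transformation assay: the concentration producing microscopically visible alteration of cell morphology.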

HeLa [9] = experiment: Minimum inhibitory concentration against Coxsackie virus B4 in HeLa cell cultures; format: functional; conditions: Homo sapiens; method in brief: as §1
Human respirovirus 3 = experiment: Minimum inhibitory concentration against parainfluenza 3 virus in Vero cell cultures; format: functional; method in brief: as §1
Sindbis virus = experiment: Minimum inhibitory concentration against Sindbis virus in Vero cell cultures; format: functional; method in brief: as §1
HeLa [10] = experiment: Minimum inhibitory concentration against polio virus 1 in HeLa cell cultures; format: functional; conditions: Homo sapiens; method in brief: as §1
[11] = Minimum cytotoxic concentration in Vero cell cultures; format: cell-based; conditions: chlorocebus sabaeus, Vero cells

SMILES | MIC (HeLa [1]) [µg/mL] | EC50 [2] [µg/mL] | MIC (Vaccinia virus) [µg/mL] | CC50 (Homo sapiens) [µM] | MIC [3] [µg/mL] | MIC (Semliki Forest virus) [µg/mL] | EC50 [4] [µM] | MCC [5] [µg/mL] | MIC (Coxsackievirus B4) [µg/mL] | MIC [6] [µg/mL] | MCC [7] [µg/mL] | MCC [8] [µg/mL] | MIC (HeLa [9]) [µg/mL] | MIC (Human respirovirus 3) [µg/mL] | MIC (Sindbis virus) [µg/mL] | MIC (HeLa [10]) [µg/mL] | MCC [11] [µg/mL]
N#C[C@@H]1[C@@H](O)[C@H](n2ccc(=O)[nH]c2=O)O[C@@H]1CO | > 200 | 260 (≈ 1030 µM) | 4 (≈ 15.8 µM) | > 400 | > 200 | > 200 | > 400 | > 400 | > 200 | > 200 | > 200 | 400 | > 200 | > 200 | > 200 | > 200 | 400
Cc1cn(C2CC(C#N)C(CO[Si](C)(C)C(C)(C)C)O2)c(=O)[nH]c1=O (stereo not given) | > 40 | > 16 | > 40 | 31 | 20 (≈ 54.7 µM) | > 100 | > 16 | 100 | > 100 | > 40 | > 100 | 80 | > 40 | > 100 | > 100 | > 40 | > 100
CC(C)(C)[Si](C)(C)OC[C@H]1O[C@@H](n2ccc(=O)[nH]c2=O)[C@H](O[Si](C)(C)C(C)(C)C)[C@H]1C#N | > 1 | 2.2 (≈ 4.57 µM) | > 1 | 1.6 | > 1 | > 1 | > 6.04 | 4 | > 1 | > 1 | > 4 | > 3.2 | > 4 | > 1 | > 1 | > 4 | 4
Cc1cn(C2C=C(C#N)C(CO)O2)c(=O)[nH]c1=O (stereo not given) | 150 (≈ 602 µM) | 191 (≈ 766 µM) | > 100 | 24 | > 40 | > 40 | > 50 | 400 | > 100 | > 100 | 200 | > 250 | > 200 | > 40 | > 100 | > 200 | > 100
Cc1cn([C@H]2C[C@@H](C#N)[C@@H](CO)O2)c(=O)[nH]c1=O | > 400 | > 250 | > 400 | > 250 | > 200 | > 400 | > 250 | > 400 | > 400 | > 400 | > 400 | > 250 | > 400 | > 200 | > 400 | > 400 | > 400
N#CC1C(CO)OC(n2ccc(N)nc2=O)C1O (stereo not given) | 70 (≈ 278 µM) | 43 (≈ 170 µM) | 40 (≈ 159 µM) | 22.7 | > 100 | > 100 | > 10 | 100 | > 100 | > 100 | > 100 | > 200 | > 40 | > 100 | > 100 | > 40 | 200
N#C[C@@H]1[C@@H](O)[C@H](n2cnc3c(N)ncnc32)O[C@@H]1CO | 150 (≈ 543 µM) | 6.6 (≈ 23.9 µM) | 4 (≈ 14.5 µM) | 2.9 | > 100 | 20 (≈ 72.4 µM) | > 1.6 | 400 | 100 (≈ 362 µM) | > 200 | 200 | > 40 | > 200 | 70 (≈ 253 µM) | 10 (≈ 36.2 µM) | > 200 | 200
CC(C)(C)[Si](C)(C)OC[C@H]1O[C@@H](n2cnc3c(N)ncnc32)[C@H](O[Si](C)(C)C(C)(C)C)[C@@H]1C#N | 150 (≈ 297 µM) | > 1.6 | > 4 | 5.1 | > 4 | > 4 | 2.1 | 400 | > 4 | > 4 | 10 | 8 | > 200 | > 4 | > 4 | > 200 | 10
Nc1nccc2c1ncn2[C@@H]1C[C@H](CO)[C@@H](O)[C@H]1O [3-DEAZAARISTEROMYCIN A] | 1 (≈ 3.78 µM) | – | 2 (≈ 7.57 µM) | – | 7 (≈ 26.5 µM) | > 400 | – | > 400 | 100 (≈ 378 µM) | 0.7 (≈ 2.65 µM) | > 400 | – | > 400 | 4 (≈ 15.1 µM) | 300 (≈ 1140 µM) | > 400 | 400
CC(C)(C)[Si](C)(C)OCC1OC(n2ccc(N)nc2=O)C(O[Si](C)(C)C(C)(C)C)C1C#N (stereo not given) | > 1 | > 1.6 | > 4 | 6.1 | > 4 | > 4 | > 3.2 | > 4 | > 4 | > 4 | > 10 | 8 | > 1 | > 4 | > 4 | > 1 | 10
CC(=O)Nc1ccn(C2OC(CO[Si](C)(C)C(C)(C)C)C(C#N)C2O[Si](C)(C)C(C)(C)C)c(=O)n1 (stereo not given) | > 1 | 2.2 (≈ 4.21 µM) | > 1 | 4.8 | > 4 | > 4 | > 3.2 | > 4 | > 4 | > 1 | > 4 | > 3.2 | 2 (≈ 3.83 µM) | > 4 | > 4 | > 4 | > 4
N#C[C@H]1[C@@H](O)[C@H](n2ccc(=O)[nH]c2=O)O[C@@H]1CO | > 200 | > 200 | > 200 | 147 | > 100 | > 100 | > 80 | > 200 | > 100 | > 200 | > 200 | > 200 | > 200 | > 100 | > 100 | > 200 | > 200
